Compounds with a hit are over-represented: about 5.1% of the library has one in this group of screens.
BAP1 inh = inhibitors of BAP1 deubiquitinase, primary screen, biochemical, Ub-AMC fluorescence, kinetic. calls only at 20 µM. actives 0.48% (n = 72,000). Ubiquitin carboxyl-terminal hydrolase BAP1 (Homo sapiens), Q92560. recombinant BAP1, Ub-AMC hydrolysis fluorescence kinetic; stronger effect = lower value;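 active = activity remaining at or below 50% of control, provided the compound also passes the data quality filters; inactive = the rest, including low values that fail the filters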;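 also: 100% = DMSO wells rate and 0% = substrate alone blank rate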
Target sequence (Q92560 whole entry, looked up): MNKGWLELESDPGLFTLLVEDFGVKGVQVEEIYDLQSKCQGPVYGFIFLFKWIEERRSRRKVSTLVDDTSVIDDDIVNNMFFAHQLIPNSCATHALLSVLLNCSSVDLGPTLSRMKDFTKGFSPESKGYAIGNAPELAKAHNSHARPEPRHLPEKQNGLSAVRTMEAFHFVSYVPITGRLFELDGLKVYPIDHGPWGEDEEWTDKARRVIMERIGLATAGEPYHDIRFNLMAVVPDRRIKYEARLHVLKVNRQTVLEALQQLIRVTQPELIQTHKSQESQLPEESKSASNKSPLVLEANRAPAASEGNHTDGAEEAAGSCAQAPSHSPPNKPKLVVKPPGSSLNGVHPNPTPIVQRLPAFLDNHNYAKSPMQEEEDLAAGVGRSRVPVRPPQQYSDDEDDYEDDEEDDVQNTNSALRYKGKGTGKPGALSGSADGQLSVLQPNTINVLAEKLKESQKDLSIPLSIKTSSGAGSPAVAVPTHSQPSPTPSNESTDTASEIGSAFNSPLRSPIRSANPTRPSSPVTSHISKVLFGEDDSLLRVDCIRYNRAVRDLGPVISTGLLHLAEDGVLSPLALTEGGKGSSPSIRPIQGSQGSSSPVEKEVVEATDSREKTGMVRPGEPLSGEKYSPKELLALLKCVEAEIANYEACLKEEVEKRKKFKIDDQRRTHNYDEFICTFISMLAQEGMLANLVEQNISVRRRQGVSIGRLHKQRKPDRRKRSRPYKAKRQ
SF-1 act = activators of human SF-1, primary screen, cell-based, CHO-K1, Gal4-SF-1 LBD, luciferase luminescence. activation, % at 10 µM. CHO-K1 Gal4-SF-1 LBD luciferase reporter; % increase over DMSO SF-1-specific signal. actives 1.9% (n = 65,000);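 active = activation above the mean activation of all tested compounds plus 3 SD, cut at about 50% in these data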
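System: CHO-K1 cells with Gal4–hSF-1 LBD chimera plus Gal4-driven luciferase; quantity: 4,000 CHO-K1 cells per well; compound: one dose, 10 µM compound, 1% DMSO; times: 20 h compound treatment, 37 °C; measured by: SteadyLite luciferase luminescence; read-out: percent activation versus DMSO; benchmarks: DMSO and mock-transfected background; replicates: one test per compound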
ERb SRC1 inh = inhibitors of ERβ-SRC1 coactivator interaction, primary screen, biochemical, TR-FRET, ERβ LBD, SRC-1 peptide; Estrogen receptor beta (Homo sapiens), Q92731; TR-FRET ER-beta LBD / SRC1-Cy5 peptide binding; receptor agonist-loaded with 1 µM estradiol; inhibition, % at 25.6 µM; actives 1.3% (n = 86,000);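 active = compounds whose percent inhibition of the receptor-coactivator binding signal exceeds about 50% in the single-dose screen, limit read from the data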;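 also: 0% = receptor plus peptide wells without compound and 100% = peptide-only wells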
RORa activator = activators of orphan receptor RORA, primary screen, cell-based, luminescence. Nuclear receptor ROR-alpha (Homo sapiens), P35398. CHO-K1 Gal4-RORA LBD luciferase reporter; percent increase over mock-subtracted basal signal. activation, % at 10 µM. actives 1.5% (n = 65,000). AID 560, 2006;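 active = activation above the mean of all tested compounds plus 3 SD, cut at about 49% in these data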;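 also: 0% = DMSO-treated RORA cells and 100% = added signal equal to DMSO minus mock-transfected cells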
ERa coact inh = ERα–SRC-1 coactivator interaction inhibitors, primary screen, biochemical, TR-FRET, ERα LBD, estradiol-bound | Estrogen receptor (Homo sapiens), P03372 | TR-FRET ER-alpha LBD / SRC-1 peptide | inhibition, % at 25.6 µM | actives 1.7% (n = 86,000) | AID 629, 2007; in the data active = inhibition above about 50%;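 also: 0% = receptor plus peptide control and 100% = peptide only without receptor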
ERa coact pot = enhancers of ERα–SRC-1 coactivator binding, primary screen, biochemical, TR-FRET, ERα LBD, low estradiol | TR-FRET ERalpha-LBD/SRC-Cy5 coactivator binding, 2 h; 100 = basal binding, no effect | Estrogen receptor (Homo sapiens), P03372 | coactivator binding (% of control), % at 25.6 µM | actives 1.3% (n = 86,000); in the data active = activity above about 200%;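 also: binding measured in presence of low estradiol as agonist stimulus; 0% = peptide alone without receptor and 100% = receptor with peptide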
BAP1 inh conf = BAP1 deubiquitinase inhibitors, hit retest, confirmation, orthogonal assay, biochemical, Ub-ethyl ester substrate, HPLC readout; actives 8% (n = 310); AID 753, 2007; purified BAP1, Ub-ethyl ester hydrolysis; stronger effect = lower value; % of control activity, % at 20 µM; shares compounds with BAP1 inh;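 active = percent of control activity at or below 60%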
Active calls of the source: *; [ ] = remark or other dose.

What do the screens show for `Cc1cc(=O)n2ccc(CN3CCOCC3)c(O)c2n1`?
BAP1 inh: inactive

Results for CC(C)(C)NC(=O)CSc1nccn1Cc1ccccc1 ?
BAP1 inh: inactive; SF-1 act: -10; ERb SRC1 inh: -4; RORa activator: 4; ERa coact inh: -40; ERa coact pot: 92

How did COC(=O)c1cc2c(ccn2-c2ccc(F)cc2)n1CC(=O)N1CCN(C(=O)c2ccco2)CC1 do in these assays?
BAP1 inh: inactive; SF-1 act: -9; ERb SRC1 inh: 10; RORa activator: 3; ERa coact inh: 21; ERa coact pot: 71

What do the screens show for `Cc1ccc(Cn2ncc3c(N4CCN(c5ccccc5C)CC4)ncnc32)cc1`?
BAP1 inh: active; SF-1 act: -7; ERb SRC1 inh: -5; RORa activator: 10; ERa coact inh: 0; ERa coact pot: 121; BAP1 inh conf: 95

How did CCCn1c(SCC(=O)Nc2sc(C)c(C)c2C(=O)OCC)nc2c1c(=O)n(C)c(=O)n2C do in these assays?
BAP1 inh: active; SF-1 act: 6; ERb SRC1 inh: 19; RORa activator: -1; ERa coact inh: 5; ERa coact pot: 88; BAP1 inh conf: 99

What do the screens show for `COCC(=O)N(C)C1(c2nnnn2CCOC(=O)Nc2cccc3ccccc23)CCCC1`?
BAP1 inh: active; SF-1 act: 5; ERb SRC1 inh: 61*[fluorescence artefact?]; RORa activator: -3; ERa coact inh: 19; ERa coact pot: 77; BAP1 inh conf: 134

How did CCOC(=O)c1c(NC(=O)CSc2nc(C)cc(C)c2C#N)sc(C(C)=O)c1C do in these assays?
BAP1 inh: active; SF-1 act: -1; ERb SRC1 inh: 49; RORa activator: 0; ERa coact inh: 61*[fluorescence artefact?]; ERa coact pot: 678*[fluorescence artefact?]; BAP1 inh conf: 80

Results for COCCn1nnnc1C(c1cc2ccc(C)cc2[nH]c1=O)N(Cc1ccco1)Cc1cccs1 (configuration not stated) ?
BAP1 inh: active; SF-1 act: -3; ERb SRC1 inh: 4; RORa activator: -17; ERa coact inh: 5; ERa coact pot: 89; BAP1 inh conf: 126

What do the screens show for `CCOC(=O)Cn1nnnc1C(CC)N(Cc1ccccc1)Cc1cc2cc(C)ccc2[nH]c1=O` (configuration not stated)?
ERb SRC1 inh: 3; ERa coact inh: 5; ERa coact pot: 99

How did CCOC(=O)c1ccc(NC(=O)c2cc3ccccc3o2)cc1 do in these assays?
BAP1 inh: inactive; SF-1 act: 2; ERb SRC1 inh: -21; RORa activator: 12; ERa coact inh: -27; ERa coact pot: 109

Results for Cc1ccc(S(=O)(=O)NC(=O)c2ccc(Cl)cc2)cc1 ?
BAP1 inh: inactive

How did Oc1ccc(Br)cc1/C=N/n1cnc2ccccc21 do in these assays?
BAP1 inh: active; SF-1 act: 4; RORa activator: -7; BAP1 inh conf: 130

What do the screens show for `CCCc1ccc(Oc2c(C)oc3cc(OCC)ccc3c2=O)cc1`?
BAP1 inh: inactive

What do the screens show for `COc1ccc(N=C2CCCN2CC(N)=O)cc1`?
BAP1 inh: active; SF-1 act: -7; RORa activator: 0; BAP1 inh conf: 87

Results for COC(=O)c1ccc(C=Nc2c(C)n(C)n(-c3ccccc3)c2=O)cc1 ?
BAP1 inh: inactive

How did Cn1cc(/C=N/n2cnc3scc(-c4ccccc4)c3c2=O)c2ccccc21 do in these assays?
BAP1 inh: active; SF-1 act: -12; ERb SRC1 inh: 11; RORa activator: 30; ERa coact inh: 4; ERa coact pot: 83; BAP1 inh conf: 91

How did Cc1ccc(Cn2nnc3c(=O)[nH]c(C4CCN(S(=O)(=O)c5cc(C)ccc5C)CC4)nc32)cc1 do in these assays?
BAP1 inh: active; SF-1 act: -16; ERb SRC1 inh: 2; RORa activator: 22; ERa coact inh: 9; ERa coact pot: 105; BAP1 inh conf: 131

Results for Cc1ccc(C)c(NS(=O)(=O)c2ccc(Cl)cc2[N+](=O)[O-])c1 ?
BAP1 inh: inactive

Results for CCOc1ccc(NC(=O)COc2cccc(C)c2)c([N+](=O)[O-])c1 ?
BAP1 inh: inactive

What do the screens show for `Cc1ccc2cc(CCNC(=O)C(C)(C)C)c(=O)[nH]c2c1`?
BAP1 inh: inactive; SF-1 act: -17; ERb SRC1 inh: -6; RORa activator: 15; ERa coact inh: 5; ERa coact pot: 100

What do the screens show for `COC(=O)CSc1nc(N)c(C#N)c(-c2ccccc2)c1C#N`?
BAP1 inh: inactive

What do the screens show for `CCOC(=O)c1oc2ccccc2c1NC(=O)COc1ccc(F)cc1`?
BAP1 inh: active; SF-1 act: -4; ERb SRC1 inh: 12; RORa activator: -10; ERa coact inh: 8; ERa coact pot: 116; BAP1 inh conf: 154

What do the screens show for `CCCOC(=O)C1=C(C)NC2=C(C(=O)CCC2)C1c1cccc(OC)c1OC` (configuration not stated)?
BAP1 inh: active; SF-1 act: -3; ERb SRC1 inh: -8; RORa activator: -10; ERa coact inh: -6; ERa coact pot: 127; BAP1 inh conf: 34*
